FN deposit inh: fibronectin deposition inhibition | actives 0.086% (n = 350,000) | inhibition, % at 12.6 µM | AH1F fibroblasts, Alexa488-fibronectin deposition fluorescence, overnight | AID 743247;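 active means mean inhibition across replicates of 30% or more, regardless of how many single replicates reach that level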
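Material: AH1F fibroblast monolayer depositing Alexa488-labelled fibronectin into matrix | Input: 10000 AH1F cells/well | Medium: DMEM plus 2% serum, read in PBS | Reagent: Alexa488-fibronectin, 24 nM final in well | Compound dosing: One dose per compound, pinned | Schedule: 1 h adhesion, overnight exposure | Measured by: Fluorescence at 485 nm excitation, 525 nm emission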
RAD52 anneal inh: inhibitors of human RAD52 DNA annealing | recombinant RAD52 DNA annealing, FRET fluorescence | P43351 | inhibition, % at 18.7 µM | actives 0.46% (n = 360,000) | AID 651710;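 active means every replicate showing at least 50% inhibition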
CaV13 FRET inh: Primary screen for inhibitors of IQ motif and Ca2+-dependent inactivation inhibitor domain binding in CACNA1D, Förster resonance energy transfer in living cells, …; HEK cells, CFP/YFP FRET ICDI-IQ, plate reader, 10 min; percent FRET-ratio fall versus neutral wells; inhibition, % at 12.3 µM; actives 0.098% (n = 340,000); AID 743397;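 active means mean replicate inhibition of at least 30% and at least 1% of replicates passing that level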
Glyco luc inh: blocks N-linked glycosylation in D54 reporter cells | reporter increase, % at 12.5 µM | actives 0.23% (n = 360,000) | D54 ERlucT glycosylation luciferase reporter, 24 h; percent of 100 nM tunicamycin response;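 active means mean luciferase reporter signal, scaled so untreated is 0 and the glycosylation-blocking control 100, at or above a set limit in every replicate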;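 further: luciferase carries N-glycosylation sites so blocking glycosylation raises the light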
RAD54 branch: inhibitors of human RAD54 branch migration | Q92698 | RAD54 Holliday junction branch migration, FAM/BHQ fluorescence | inhibition, % at 10.4 µM | actives 0.14% (n = 360,000) | AID 602329;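 active means mean normalized replicate activity at least 40 and at least half of replicates scoring 40 or more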;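 further: inhibitors cause a drop in the FAM fluorescence signal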
DNA binder FP: counter-screen for RAD52 inhibitors: DNA binding compounds. shares compounds with RAD52 anneal inh. Salmon sperm DNA/acridine orange FP displacement. AC50, µM. actives 8% (n = 1,000). AID 652128;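 active means fitted half-maximal concentration for signal loss at or below twice the highest dose tested, in every separate run, actives reach about 64 µM in these data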
Numbers stand for hits; . = inactive; ? = inconclusive; / = not tested or not shown; ! = not active in a repeat. This is a sample that favours compounds with a hit; in the whole collection about 0.7% have one here.

SMILES | FN deposit inh | RAD52 anneal inh | CaV13 FRET inh | Glyco luc inh | RAD54 branch | DNA binder FP
COc1ccc(S(=O)(=O)Nc2ccc3c(c2)C(=O)N([C@@H](C)CO)C[C@@H](C)[C@@H](CN(C)C(=O)Nc2ccccc2)OCCCC[C@H](C)O3)cc1 | . | / | / | / | . | /
CCCCCCCCCCCCCCCC[N+](C)(C)CCl | . | 87.8 | . | . | / | 31.5µM
CO[C@@H]1CN(C)C(=O)c2cc(C#N)ccc2OC[C@H]2O[C@H](CC[C@H]2OC)CCN(C)C(=O)[C@H]1C | . | . | / | / | . | /
CN(C)CCCNC(=S)NCC(c1ccc(Cl)cc1Cl)c1c[nH]c2ccccc12 (stereo not drawn) | . | 56.3 | . | . | . | .
COc1ccc(-c2nc(NCCCN(C)C)c3ccccc3n2)cc1 | . | 87.2 | . | 42.7 | 90.5 | .
COc1ccc(NC(=O)N(C)C[C@@H]2OCCCC[C@@H](C)Oc3ccc(NS(=O)(=O)c4ccccc4)cc3C(=O)N([C@@H](C)CO)C[C@H]2C)cc1 | . | . | / | / | . | /
COc1ccccc1CNc1nc(NCc2ccccc2F)c2sccc2n1 | / | / | / | . | . | /
CN(CC(=O)Nc1ccc(S(=O)(=O)N2CCCC2)cc1)CC(=O)Nc1cccc(F)c1 | . | 58.3 | . | . | . | .
C#CCOCCOCCOCCNc1nc(N2CCN(C(=O)CCCCCCCCCCNC(=O)[C@@H](CCSC)n3cc(CCO)nn3)CC2)nc(N2CCN(C(=O)CCCCCCCCCCNC(=O)[C@H](CCSC)n3cc(CCO)nn3)CC2)n1 | . | . | . | . | . | /
c1ccc2c(c1)c1c(c3ccccc32)CN2CCCC2C1 (stereo not drawn) | . | 103.4 | . | . | / | 24.8µM
CCN(CC)CCn1c(=N)n(CC(=O)c2ccc(Br)s2)c2ccccc21 | . | 51.0 | . | . | . | .
COc1cc2nc(Nc3ccc(C)c(Cl)c3)nc(N)c2cc1OC | . | 73.1 | . | . | . | .
C[C@H]1CN([C@@H](C)CO)C(=O)c2cc(NS(=O)(=O)c3cccs3)ccc2O[C@@H]1CN(C)S(=O)(=O)c1ccc(Cl)cc1 | . | . | / | / | . | /
CCCn1c(=NC(=O)c2ccco2)c(C(=O)OCC)cc2c(=O)n3ccccc3nc21 | / | / | / | . | . | /
CN(C)CCCN(C(=O)CCOc1ccccc1)c1nc2c(F)cccc2s1 | . | 95.5 | . | . | / | .
Cc1ccccc1OCC(O)CN1CCN(CCN2C(=O)c3cccc4cccc(c34)C2=O)CC1 (stereo not drawn) | . | . | . | . | / | /
COc1ccc2cc(CNCCOCCOCCNCc3ccc4cc(OC)ccc4c3)ccc2c1 | . | 63.5 | . | . | / | .
COc1cc2ccccc2cc1C(=O)N(CCN(C)C)c1nc2c(C)cccc2s1 | . | 54.7 | . | . | . | .
CC(C)Nc1ccc(Nc2ccnc3cc4ccccc4cc23)cc1 | . | 99.0 | . | . | / | 22.4µM
CCN(CC)CCCNC(=O)c1[nH]c2ccccc2c1Sc1ccc(Cl)cc1 | . | 69.8 | . | . | . | .
Nc1ccc(Oc2ccc3nc(-c4ccccc4)c(-c4ccccc4)nc3c2)cc1 | / | / | . | . | . | /
COc1ccc(NC(=S)NC23CN4CN(CN(C4)C2)C3)c(OC)c1 | . | 86.4 | . | . | / | .
COc1ccc(-c2csc(N(CCCN(C)C)C(=O)c3ccc(C)cc3)n2)cc1 | . | 53.6 | . | . | . | .
O=C(NNc1c2ccccc2nc2ccccc12)c1cccc(O)c1 | . | / | . | . | / | /
O=C(C[C@H]1CC[C@H]2[C@@H](COC[C@@H](O)CN2S(=O)(=O)c2cccc(F)c2)O1)NCc1ccc2c(c1)OCO2 | . | . | / | / | . | /
SMILES | FN deposit inh | RAD52 anneal inh | CaV13 FRET inh | Glyco luc inh | RAD54 branch | DNA binder FP
CCN(CC)CCNC(=O)c1ccc(NC(=O)c2cccc(S(=O)(=O)N3c4ccccc4CC3C)c2)cc1 (stereo not drawn) | . | . | . | . | . | /
COCC(=O)Nc1ccc2c(c1)OC[C@@H](C)N(Cc1ccccc1F)C[C@H](C)[C@@H](OC)CN(C)C2=O | . | . | / | / | / | /
Cc1ccccc1-c1ccc(C2[C@@H]3CN(Cc4cccnc4)C[C@H]2N3)cc1 (stereo partly drawn) | . | . | / | / | / | /
OC[C@@H]1[C@@H](c2ccc(/C=C/c3ccccc3)cc2)[C@H]2CN(Cc3cccnc3)CCCCN12 | / | . | / | / | . | /
O=c1ccn([C@@H]2O[C@H](CNCc3cccc4c3sc3ccccc34)[C@@H](O)[C@H]2O)c(=O)[nH]1 | . | 62.1 | . | . | . | .
COc1cccc(-c2ccc(CC[C@H]3O[C@H]4CC[C@H](CO)O[C@H]4C[C@@H]3NS(C)(=O)=O)cc2)c1 | / | . | / | / | / | /
O=C(CN1CCOCC1)N1CC[C@@H]2[C@@H](CO)Nc3ccc(-c4ccc(F)cc4)cc3[C@@H]21 | . | . | / | / | . | /
CN1c2ccc(Br)cc2[C@@H]2[C@@H](CCN2C(=O)Nc2ccccc2F)[C@@H]1CO | . | . | / | / | . | /
CC1CCN(CCOCCOc2ccc(Cl)cc2Br)CC1 | / | 52.5 | . | . | . | .
CC[n+]1ccc(/C=C/c2ccc(N(C)C)cc2)c2ccccc21 | . | 60.1 | . | ? | / | 12.6µM
COCC(=O)Nc1ccc2c(c1)[C@@H]1C[C@H](CC(=O)NCc3ccncc3)O[C@@H](CO)[C@@H]1O2 | . | . | / | / | . | /
CCN(CC)CCNC(=O)c1ccc(NC(=O)c2cccc(S(=O)(=O)N3CCc4ccccc43)c2)cc1 | . | 50.1 | . | . | / | .
Fc1ccccc1CNc1nc(NCC2CC2)nc2ccsc12 | . | 51.2 | . | . | . | .
CCN1CCN(C(=O)CCCn2c(C)c3cnn(-c4ccccc4)c(=O)c3c2C)CC1 | . | . | . | . | . | /
C=CC(=C)CC(NC)c1ccccc1 (stereo not drawn) | / | 58.8 | . | . | . | .
CCN(CC)CCN(Cc1cc2cc3c(cc2[nH]c1=O)OCCO3)C(=S)NCCCN(C)C | . | 54.4 | . | . | . | .
COc1ccc2c3c([nH]c2c1)[C@H](CO)N(C(=O)NC(C)C)CC31CN(C(=O)c2cnccn2)C1 | / | . | / | / | / | /
CCN1CCN(Cc2ccc(NC(=O)c3cc(NC(=O)c4cc5cccc(OC)c5o4)cc(OC)c3)cc2C(F)(F)F)CC1 | . | 93.6! | . | . | . | .
C[C@@H]1CN([C@@H](C)CO)C(=O)Cc2cc(NC(=O)C3CCCCC3)ccc2O[C@@H]1CN(C)C(=O)NC1CCCCC1 | / | . | / | / | . | /
Cc1ccc(-c2csc(NC(=O)C[n+]3cc(-c4ccc(C)cc4)n4c3CCC4)n2)cc1 | . | . | . | . | / | /
COCC#Cc1cnc2c(c1)C(=O)N([C@H](C)CO)C[C@@H](C)[C@H](CN(C)C)O2 | . | . | / | / | . | /
COc1ccc(C(=O)OCCc2sc[n+](CC(=O)c3ccccc3)c2C)cc1 | . | 73.4 | . | . | . | .
CN1C(=O)/C(=C/c2ccc(OCc3cccc(F)c3)cc2)NC1=S | . | . | . | . | . | /
C[C@@H](NC(=O)C[C@@H]1C[C@@H]2c3cc(NC(=O)Nc4ccccc4F)ccc3O[C@@H]2[C@@H](CO)O1)c1ccccc1 | / | . | / | / | . | /

Screens from PubChem.
